In general, IC50 refers to the concentration that gives 50% inhibition. Low readings indicate inhibition by little substance, high ones a need for much substance.

This note sets out measurements from ChEMBL document CHEMBL1141348, “Cytotoxic cardenolide glycosides of Roupellina (Strophanthus) boivinii from the Madagascar rainforest” (J Nat Prod, 2007).

The structures appear in SMILES notation.

The subject of this assay is A2780. Description: Antiproliferative activity against human A2780 cells. Format: functional, cell-based. The essentials: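 Growth inhibition of the drug-sensitive human ovarian cancer line A2780, measured at Virginia Polytechnic Institute and State University. IC50 is the concentration that inhibited 50% of cell growth. Actinomycin D was the positive control.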
For `C[C@H]1O[C@@H](O[C@H]2CC[C@@]3(C=O)[C@@H](CC[C@@H]4[C@@H]3CC[C@]3(C)[C@@H](C5=CC(=O)OC5)CC[C@]43O)C2)C[C@H](O)[C@H]1O`, half-maximal inhibition (IC50) was put at 150 nM.

In turn, `CO[C@H]1[C@@H](O)[C@H](O[C@H]2CC[C@@]3(C)[C@@H](CC[C@@H]4[C@@H]3CC[C@]3(C)[C@@H](C5=CC(=O)OC5)CC[C@]43O)C2)O[C@@H](C)[C@@H]1O[C@@H]1O[C@H](CO)[C@@H](O)[C@H](O)[C@H]1O` showed a 50% inhibitory concentration (IC50) of 150 nM.

In turn, `C[C@H]1[C@@H](O[C@H]2CC[C@@]3(C)[C@@H](CC[C@@H]4[C@@H]3CC[C@]3(C)[C@@H](C5=CC(=O)OC5)CC[C@]43O)C2)O[C@@H](C)[C@@H](O)[C@H]1O` displayed an IC50 of 150 nM.

Regarding `CO[C@H]1C[C@H](O[C@H]2CC[C@@]3(C=O)[C@@H](CC[C@@H]4[C@@H]3CC[C@]3(C)[C@H](C5=CC(=O)OC5)CC[C@]43O)C2)O[C@H](C)[C@@H]1O`, the IC50 worked out at 3700 nM.

With `CO[C@@H]1[C@@H](O)[C@H](O[C@H]2CC[C@@]3(C=O)[C@@H](CC[C@@H]4[C@@H]3CC[C@]3(C)[C@@H](C5=CC(=O)OC5)CC[C@]43O)C2)O[C@H](C)[C@@H]1O[C@@H]1O[C@H](CO)[C@@H](O)[C@H](O)[C@H]1O` [BOIVINIDE A], 170 nM corresponded to half-maximal inhibition (IC50).

Turning to `CO[C@H]1C[C@H](O[C@H]2CC[C@@]3(C=O)[C@@H](CC[C@@H]4[C@@H]3CC[C@]3(C)[C@@H](C5=CC(=O)OC5)CC[C@]43O)C2)O[C@H](C)[C@@H]1O[C@@H]1O[C@H](CO)[C@@H](O)[C@H](O)[C@H]1O` [BOIVINIDE B], the IC50 was 660 nM.

`CO[C@H]1C[C@H](O[C@H]2CC[C@@]3(C=O)[C@@H](CC[C@@H]4[C@@H]3CC[C@]3(C)[C@H](C5=CC(=O)OC5)CC[C@]43O)C2)O[C@H](C)[C@@H]1O[C@@H]1O[C@H](CO)[C@@H](O)[C@H](O)[C@H]1O` [BOIVINIDE C] displayed an IC50 of 2900 nM.

Take `C[C@H]1O[C@@H](O[C@H]2CC[C@@]3(C=O)[C@@H](CC[C@@H]4[C@@H]3CC[C@]3(C)[C@@H](C5=CC(=O)OC5)CC[C@]43O)C2)C[C@H](O)[C@H]1O[C@@H]1O[C@H](CO)[C@@H](O)[C@H](O)[C@H]1O` [BOIVINIDE D]: the IC50 was determined as 290 nM.

As for `CO[C@H]1[C@@H](O[C@@H]2O[C@H](CO)[C@@H](O)[C@H](O)[C@H]2O)[C@@H](C)O[C@@H](O[C@H]2CC[C@@]3(C=O)[C@@H](CC[C@@H]4[C@@H]3CC[C@]3(C)[C@@H](C5=CC(=O)OC5)CC[C@]43O)C2)[C@@H]1OC(C)=O` [BOIVINIDE F], half-maximal inhibition (IC50) was put at 540 nM.
